Source: PubChem
Calb FLC – C. albicans growth modulation with fluconazole. C. albicans CaCi-2 (fluconazole-resistant clinical isolate) + fluconazole, Alamar Blue growth, 48 h. growth inhibition, % (no concentration beside the values). hit rate 0.57% among 300,000;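 active = growth inhibition above about 58% in most replicates, limit read from the data, passing the limit was not always enough; inconclusive = exactly half the replicates above a set limit; inactive = most replicates below a set limit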;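 also: all wells also contain fluconazole at 8 µg/ml as a sub-toxic cotreatment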
HSF1 inh – HSF1 inhibition; NIH3T3-HGL HSE-luciferase, MG132-induced, luminescence 8 h; stronger effect = lower value; activity change, negative = inhibition, % at 7.5 µM (by protocol); hit rate 0.77% among 300,000; AID 2098;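 active = more than half of replicate wells show activity change below -50%, luminescence cut by over half; inconclusive = some wells, but at most half, below -50%; inactive = no replicate well below -50%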;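 also: luciferase reports HSF-1 transcriptional activity via heat shock element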
HIF activator – HIF pathway transcriptional activation; U2OS HRE-luciferase reporter, luminescence; normalized: DMSO 0%, desferrioxamine 100%; activation, % at 7.5 µM (by protocol); hit rate 0.32% among 300,000;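 active = mean activation of at least 10% of the iron chelator positive control signal, with at least half of replicates also reaching 10%; inconclusive = mean and replicate majority disagree about reaching 10%; inactive = mean and most replicates under 10%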
T cruzi repl – T. cruzi replication inhibition | inhibition, % (test concentration not listed) | AID 1885 | T. cruzi beta-gal in NIH3T3, luminescence, 90 h | hit rate 1.4% among 300,000;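 active = mean inhibition across valid replicates above about 55%, limit read from the data; inconclusive = mean below that limit but half or more replicates reach it; inactive = mean below it, under half of replicates reach it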;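 also: signal also drops with host cell toxicity which is not excluded here; higher percent means less beta-gal luminescence so fewer parasites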
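System: mouse NIH/3T3 fibroblasts infected with β-gal-expressing T. cruzi Tulahuen C4 / Input: NIH/3T3 cells, 5,000 per well / Buffer or medium: Low-serum DMEM with 2% FBS / Probe or stimulus: 5000 reporter trypomastigotes per well / Schedule: ≥90 h infection period, 3 h prior cell attachment / Measured by: GalScreen luminescence, 60 min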
HSF1 activator – increases HSF-1 driven luciferase reporter signal. hit rate 1.7% among 300,000. activation, % at 9 µM. NIH3T3-HGL HSF-1 luciferase reporter, MG132, 8 h; 100% = twice DMSO control signal;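 active = mean replicate activation of at least 50% with a set share of replicates each reaching 50%; inconclusive = only one of those two conditions met; inactive = mean below 50% and too few replicates reaching it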
Of the large screens only hits and unclear results are named; the others gave an inactive call. Shown are actives, neighbours in structure and some others; about 4.4% of the full set was active somewhere.

CCC(=O)N1CCc2cc(S(=O)(=O)N3CCN(c4cc(C)ccc4C)CC3)ccc21	none
Cn1cccc1-c1cc(C(=O)N/N=C/c2cc(Br)ccc2O)[nH]n1	HIF activator 10.4
CC1CN(c2nnc(-c3ccccc3)c3ccccc23)CC(C)O1 (stereo unspecified)	none
Cc1ccc(-n2nc(C)c3c(C)c(CCC(=O)NCC4CCCO4)c(=O)n(C)c32)cc1 (stereo unspecified)	T cruzi repl 63
CC(C)(C)NC(=O)COC(=O)c1ccc(Cl)nc1	HIF activator 71.0
OC(COc1c(F)cc(Br)cc1F)CN1CCOCC1 (stereo unspecified)	none
Cc1[nH]n(-c2ccccc2)c(=O)c1N=Nc1cccc([N+](=O)[O-])c1	T cruzi repl 61
Cc1ccc(NC(=O)c2ccco2)c(NC(=O)c2ccccc2)c1	none
CCN(CC)P(=O)(Nc1ccc(C)cc1Br)c1ccc(N(C)C)cc1NC(=O)c1ccco1 (stereo unspecified)	T cruzi repl 64
O=C(Oc1c(CN2CCOCC2)cc(Cl)c2cccnc12)c1ccccc1Br	Calb FLC 87
O=C(Nc1nc(-c2cccs2)cs1)c1cccc(S(=O)(=O)N2CCCCC2)c1	T cruzi repl 62 (no result: Calb FLC)
CC(=O)Nc1ccc(NC(=O)C2CCCN(C(=O)c3ccc(Cl)cc3)C2)cc1 (stereo unspecified)	none
Cc1nn(CC(=O)NCCCc2ccccc2)c(C)c1[N+](=O)[O-]	Calb FLC 87
Clc1ccc(N=c2ssnc2Cl)nc1	Calb FLC inconclusive, T cruzi repl 58.2, HSF1 activator 130.1
COc1cc(CNCCSc2nnnn2C)cc(Br)c1OCc1ccccc1F	none
O=S1(=O)CCOCCN1Cc1ccccc1	none
Cc1ccc(NC(=O)c2cc3c(s2)CCCC3)cc1S(=O)(=O)Nc1ccccc1Cl	none
COc1ccc(-n2c(SCC(=O)Nc3ccc(C(N)=O)cc3)nc3ccccc3c2=O)cc1OC	HSF1 activator 60
N#CCC(=O)Nc1ccc(C(=O)OCC(=O)NNC(=O)c2cccs2)cc1	none
c1ccc(C2c3[nH]c4ccccc4c3CCN2Cc2cccn2-c2ccccn2)nc1 (stereo unspecified)	none
NC(=O)[C@H]1CC2(CC(c3cccc(NC(=O)CC(c4ccccc4)c4ccccc4)c3)=NO2)CN1C(=O)CC(c1ccccc1)c1ccccc1 (stereo partly specified)	none
O=C(CCc1ccccc1)Nc1ccnn1C1CCN(Cc2ncc[nH]2)CC1	none
COCCN(Cc1cc2cc(C)c(C)cc2nc1Cl)C(=O)N1CCOCC1	none
COc1ccc(/C=N/NC(=O)c2cc(O)c(O)c(O)c2)cc1Cn1cc([N+](=O)[O-])cn1	Calb FLC 97
COc1ccc2cc(-c3ccccc3)ncc2c1	HSF1 activator 75
CCOC(=O)c1nnc(-c2ccc(C)cc2)nc1Sc1cccc(Cl)c1	none
COc1ccc(OC)c(CNC(=O)CCn2c(=O)c3cccn3c3ccc(F)cc32)c1	none
Cc1cc(C(=O)CSc2nc3ccccc3[nH]2)c(C)n1C	HSF1 activator 71
COc1ccc(-n2c(O)c(/C=N/n3cnnc3)c3ccccc3c2=O)cc1	none
CCOC(=O)C1CCN(C(=O)c2ccc3c(Cl)c4c(nc3c2)CCCC4)CC1	HSF1 activator 316
Cc1cccc(-c2ocnc2C(=O)N2CCN(C(=O)c3cccs3)CC2)c1	HSF1 inh -87
O=C(/C=C/c1cccs1)Nc1ccncc1	none
Cc1cccc(C2c3[nH]c4ccccc4c3CCN2Cc2cccn2-c2ncccn2)c1 (stereo unspecified)	T cruzi repl 58
CCCc1ccc(C(=O)O/N=C(\N)c2ccccn2)cc1	HSF1 inh -83
Cn1c(CCN2CCCCC2)nc2cc(NS(=O)(=O)c3ccc(Cl)cc3)ccc21	HSF1 activator 62
CCOc1ccc(-c2cn3ccccc3n2)cc1[N+](=O)[O-]	HSF1 activator 55
Cc1ccc([N+](=O)[O-])c(OCCN2CCCCCC2)c1	none
CC(C)(C)c1ccc(/C=C/C(=O)Nc2ccncc2)cc1	HSF1 activator 56.0
O=S(=O)(Nc1nc2ccccc2nc1Cl)c1cccc(C(F)(F)F)c1	none
N#C/C(=C\c1cccnc1)c1nc2c(s1)CCCC2	HSF1 activator 107.1
C/C(Cn1nnc([N+](=O)[O-])n1)=N\NC(=O)c1ccc(Cl)c(Cl)c1	T cruzi repl 66
Cc1ccc(-n2c(-c3ccc(Br)cc3)c[n+]3c2CCc2ccc4cccnc4c2-3)cc1	Calb FLC 99, T cruzi repl 60
O=C1C(c2cc(=O)c3ccccc3[nH]2)=C(O)c2ccccc21	HSF1 activator 65.0
N#Cc1ccccc1NC(=O)c1ccc2c(Cl)c3c(nc2c1)CCCC3	HSF1 activator 113
CCOC(=O)C1=C(COC(=O)/C=C/c2cc(Br)ccc2F)NC(=O)NC1C (stereo unspecified)	none
COc1ccc2c(n1)Sc1nc3ccccc3nc1N2	HSF1 activator 55
Cc1ccc(NC(=O)CSc2ncccc2C(=O)Oc2cccc([N+](=O)[O-])c2)cc1Cl	HSF1 activator 82.2
CCOc1ccc(/C=N/NC(=O)c2cccc3ccccc23)c(OCC)c1	none
CC(NCc1ccncc1)C12CC3CC(CC(C3)C1)C2 (stereo unspecified)	T cruzi repl 63
CC1C(=O)CC(c2ccc([N+](=O)[O-])cc2)NC1c1ccc([N+](=O)[O-])cc1 (stereo unspecified)	none
O=c1[nH]c(Nc2ccccc2Cl)cc2ccccc12	HSF1 activator 61
Cc1ccc(CC2SC(=Nc3ccccc3)N(c3ccccc3)C2=O)cc1 (stereo unspecified)	HSF1 activator 59
CCOc1ccccc1/C=C/c1nc2ccccc2[nH]c1=O	none
Cc1cccc(Nc2nc(-c3ccc(F)c(C)c3)cs2)n1	HSF1 activator 67
COCc1cc(=O)[nH]c2cc(NC(=O)c3cccc(OC)c3)c(C)cc12	none
Cc1ccc(NCc2ccc(O)c3ncccc23)cc1	Calb FLC 64
Cc1cc(-c2nnnn2-c2cc(Cl)cc(Cl)c2)no1	HIF activator 12.5
O=C(COc1ccc(/C=N/NC(=O)c2cc3ccccc3o2)cc1Br)Nc1ccccc1	T cruzi repl 70 (no result: HIF activator)
COc1ccc(-c2cc(C#N)nc(N3CCN(C)CC3)n2)cc1	T cruzi repl 66
CCn1c(CSc2nc3ccccc3s2)nc2ccccc21	HSF1 activator 76
Cc1ccc(CN2CCSc3ccc(C(=O)NC4CCN(Cc5ccccc5)CC4)cc32)cc1	T cruzi repl 57
CCOC(=O)N1CCC(n2c(SCC(=O)Nc3ccccc3OC)nc3ccccc3c2=O)CC1	T cruzi repl 56
CCCCCCOC(=O)c1ccc(OC(=O)c2cccnc2)cc1	HSF1 activator 58
COc1cc(-c2nnc(SCc3cc(=O)oc4cc(O)c(O)cc34)o2)cc(OC)c1OC	Calb FLC 104.3
OC(c1cc(-c2ccc(C(F)(F)F)cc2)nc(C(F)(F)F)c1)C1CCCCN1 (stereo unspecified)	T cruzi repl 56
O=C(CN1CC[n+]2c(-c3cccs3)csc21)c1ccc(Br)cc1	T cruzi repl 60
Cc1ccc(C2=N/C(=C\c3cccc(F)c3)C(=O)O2)cc1	none
